Active and inactive are the calls of the source. The rule behind the calls is not given here.
What was measured:
NHDF = experiment: Cytotoxicity against human NHDF cells assessed as growth inhibition after 72 hrs by MTT-based colorimetric assay; assay type: cell-based
How it was run: (§1)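 MTT colorimetric assay, 72 h exposure to the fumarate salt. Read-out is reduction of MTT to formazan by living cells. IC50 is the concentration that reduces the whole cell population by 50%. Six replicates per condition. Where compounds were not tested on every line, apoptosis-sensitive lines were PC3, MCF-7, LoVo and B16F10, and apoptosis-resistant lines were U373, T98G, A549 and SK-MEL-28.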

HL-60(TB) = experiment: Cytotoxicity against human HL-60(TB) cells assessed as residual growth at 10 uM; assay type: functional
LOX IMVI = experiment: Cytotoxicity against human LOXIMVI cells assessed as residual growth at 10 uM; assay type: functional
SK-MEL-28 [1] = experiment: Cytotoxicity against apoptotic-resistant human SK-MEL-28 cells assessed as growth inhibition after 72 hrs by MTT-based colorimetric assay; assay type: functional, cell-based; settings: Homo sapiens, SK-MEL-28, 72 h; how it was run: as §1
RPMI-8226 = experiment: Cytotoxicity against human RPMI8226 cells assessed as residual growth at 10 uM; assay type: functional
TK-10 = experiment: Cytotoxicity against human TK10 cells assessed as residual growth at 10 uM; assay type: functional
SK-MEL-28 [2] = experiment: Cytostatic activity against apoptotic-resistant human SK-MEL-28 cells assessed as increase in cell size at 5 uM after 72 hrs by quantitative videomicroscopy; assay type: functional, cell-based
How it was run: (§2)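 SK-MEL-28 cells exposed to 5 µM for 24, 48 and 72 h. Cell cycle was read by flow cytometry with propidium iodide plus TUNEL double staining (APO-Direct kit), in quadruplicate. Videomicroscopy photographed each field every 4 min over 72 h. Global growth is cells at a time point divided by cells at time 0; the treated/control ratio gives GGR. Cell death was judged from morphology. Run twice, in triplicate and in quadruplicate.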

DU-145 = experiment: Cytotoxicity against human DU145 cells assessed as residual growth at 10 uM; assay type: functional
SK-MEL-28 [3] = experiment: Cytostatic activity against apoptotic-resistant human SK-MEL-28 cells assessed as growth inhibition at 5 uM after 48 to 72 hrs by quantitative videomicroscopy; assay type: functional; settings: read-out: GI; how it was run: as §2
T47D = experiment: Cytotoxicity against human T47D cells assessed as residual growth at 10 uM; assay type: functional
Melanoma cell = experiment: Cytotoxicity against human Melanoma cells assessed as growth inhibition after 72 hrs by MTT-based colorimetric assay; assay type: functional
How it was run: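 Eleven human primary melanoma cultures treated for 72 h with the fumarate salt. Growth inhibition read by colorimetric MTT assay, with IC50 taken as 50% reduction of the cell population. Maximal concentration tested was 100 µM. Run once in sextuplicate.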

HCT-116 = experiment: Cytotoxicity against human HCT116 cells assessed as residual growth at 10 uM; assay type: functional
SK-MEL-28 [4] = experiment: Effect on oxygen consumption in human SK-MEL-28 cells at 10 uM after 72 hrs by oxygraphic analysis; assay type: functional, cell-based
How it was run: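 SKMEL-28 cells pre-incubated 72 h with 10^-5 M compound or untreated; five million cells per chamber in phenol red-free DMEM (glucose 1 g/L, pyruvate 110 mg/L). ROUTINE respiration recorded by high-resolution respirometry (Clark electrode), 37 °C, continuous stirring from chamber closure; O2 consumption slopes taken as routine respiration.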

PC-3 [5] = experiment: Cytotoxicity against apoptotic-sensitive human PC3 cells assessed as growth inhibition after 72 hrs by MTT-based colorimetric assay; assay type: functional, cell-based; settings: Homo sapiens, PC-3, 72 h; how it was run: as §1
SK-MEL-28 [6] = experiment: Cytotoxicity against apoptotic-resistant human SK-MEL-28 cells assessed as cell death at 5 uM after 72 hrs by quantitative videomicroscopy; assay type: functional, cell-based; how it was run: as §2
OVCAR-3 = experiment: Cytotoxicity against human OVCAR3 cells assessed as residual growth at 10 uM; assay type: functional
MDA-MB-231 = experiment: Cytotoxicity against human MDA-MB-231 cells assessed as residual growth at 10 uM; assay type: functional
LoVo = experiment: Cytotoxicity against apoptotic-sensitive human LoVo cells assessed as growth inhibition after 72 hrs by MTT-based colorimetric assay; assay type: functional, cell-based; settings: Homo sapiens, LoVo, 72 h; how it was run: as §1
MOLT-4 = experiment: Cytotoxicity against human MOLT4 cells assessed as residual growth at 10 uM; assay type: functional
MCF7 [7] = experiment: Cytotoxicity against apoptotic-sensitive human MCF7 cells assessed as growth inhibition after 72 hrs by MTT-based colorimetric assay; assay type: functional, cell-based; settings: Homo sapiens, MCF7, 72 h; how it was run: as §1
KM12 = experiment: Cytotoxicity against human KM12 cells assessed as residual growth at 10 uM; assay type: functional
MCF7 [8] = experiment: Cytotoxicity against human MCF7 cells assessed as residual growth at 10 uM; assay type: functional
PC-3 [9] = experiment: Cytotoxicity against human PC3 cells assessed as residual growth at 10 uM; assay type: functional
A498 = experiment: Cytotoxicity against human A498 cells assessed as residual growth at 10 uM; assay type: functional
IGROV-1 = experiment: Cytotoxicity against human IGROV1 cells assessed as residual growth at 10 uM; assay type: functional
NCI-H322M = experiment: Cytotoxicity against human NCI-H322M cells assessed as residual growth at 10 uM; assay type: functional
[10] = Cytotoxicity against human UACC257 cells assessed as residual growth at 10 uM; assay type: functional, UACC-257
RXF 393 = experiment: Cytotoxicity against human RXF393 cells assessed as residual growth at 10 uM; assay type: functional
SK-MEL-28 [11] = experiment: Increase in cell size of human SK-MEL-28 cells at 5 uM after 24 hrs by MitoTracker Green FM-based fluorescence microscopic analysis; assay type: functional
How it was run: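 SKMEL-28 cells seeded on glass coverslips 48 h before treatment at 5 µM (3 to 48 h); two washes, mitochondria stained with 100 nM MitoTracker Green FM in phenol red-free RPMI for 30 min, rinsed twice, viewed by fluorescence microscopy. Three coverslips per condition.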

A549 = experiment: Cytotoxicity against apoptotic-resistant human A549 cells assessed as growth inhibition after 72 hrs by MTT-based colorimetric assay; assay type: functional, cell-based; settings: Homo sapiens, A549, 72 h; how it was run: as §1
[12] = Cytotoxicity against human OVCAR4 cells assessed as residual growth at 10 uM; assay type: functional, OVCAR-4
T98G = experiment: Cytotoxicity against apoptotic-resistant human T98G cells assessed as growth inhibition after 72 hrs by MTT-based colorimetric assay; assay type: functional, cell-based; settings: Homo sapiens, T98G, 72 h; how it was run: as §1
CAKI-1 = experiment: Cytotoxicity against human Caki1 cells assessed as residual growth at 10 uM; assay type: functional
SW-620 = experiment: Cytotoxicity against human SW620 cells assessed as residual growth at 10 uM; assay type: functional
ACHN = experiment: Cytotoxicity against human ACHN cells assessed as residual growth at 10 uM; assay type: functional
SR = experiment: Cytotoxicity against human SR cells assessed as residual growth at 10 uM; assay type: functional
SNB-75 = experiment: Cytotoxicity against human SNB75 cells assessed as residual growth at 10 uM; assay type: functional
SK-MEL-2 = experiment: Cytotoxicity against human SK-MEL-2 cells assessed as residual growth at 10 uM; assay type: functional
SF-295 = experiment: Cytotoxicity against human SF295 cells assessed as residual growth at 10 uM; assay type: functional
HT-29 = experiment: Cytotoxicity against human HT-29 cells assessed as residual growth at 10 uM; assay type: functional
HOP-62 = experiment: Cytotoxicity against human HOP62 cells assessed as residual growth at 10 uM; assay type: functional
SK-MEL-28 [13] = experiment: Cytotoxicity against human SK-MEL-28 cells assessed as residual growth at 10 uM; assay type: functional

## C=CCCCCOc1ccccc1-c1cnc(OCCCCC=C)n1C
NHDF
  IC50: 36 µM
HL-60(TB)
  Activity: 66.52%
LOX IMVI
  Activity: 69.06%
SK-MEL-28 [1]
  IC50: 5 µM
RPMI-8226
  Activity: 80.75%
TK-10
  Activity: 74.98%
SK-MEL-28 [2]
  Activity: Active
DU-145
  Activity: 92.64%
SK-MEL-28 [3]
  inhibition of growth at 5 µM: 50%
T47D
  Activity: 61.88%
Melanoma cell
  Activity: Active
HCT-116
  Activity: 61.02%
SK-MEL-28 [4]
  Activity: Active
PC-3 [5]
  IC50: 9 µM
SK-MEL-28 [6]
  Activity: inactive
OVCAR-3
  Activity: 51.28%
MDA-MB-231
  Activity: 66.46%
LoVo
  IC50: 5 µM
MOLT-4
  Activity: 91.38%
MCF7 [7]
  IC50: 5 µM
KM12
  Activity: 38.37%
MCF7 [8]
  Activity: 42.18%
PC-3 [9]
  Activity: 73.54%
A498
  Activity: 51.15%
IGROV-1
  Activity: 62.95%
NCI-H322M
  Activity: 71.99%
[10]
  Activity: 66.63%
RXF 393
  Activity: 90.54%
SK-MEL-28 [11]
  Activity: Active
A549
  IC50: 7 µM
[12]
  Activity: 97.91%
T98G
  IC50: 4 µM
CAKI-1
  Activity: 54.94%
SW-620
  Activity: 30.82%
ACHN
  Activity: 84.54%
SR
  Activity: 30.69%
SNB-75
  Activity: 81.88%
SK-MEL-2
  Activity: 46.08%
SF-295
  Activity: 70.07%
HT-29
  Activity: 18.11%
HOP-62
  Activity: 77.15%
SK-MEL-28 [13]
  Activity: 73.36%
